Reference: ChEMBL document CHEMBL1649155, “Antimicrobial activity of curcumin against Helicobacter pylori isolates from India and during infections in mice” (2009)
≈ marks a conversion by molar mass, not a printed value. Calls of active or inactive are those of the source. The calls are words filed in the database; no cut-off is given here.

Assays:
Helicobacter pylori [1] = assay: Antimicrobial activity against Helicobacter pylori clinical isolate by agar dilution method; format: functional
Method in brief: (§1)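 Agar dilution on BHI agar with 5% horse serum. Isolates were grown 3 days under microaerophilic conditions and restreaked for 24 h. Cells were suspended in PBS to OD600 0.1, and 10 μl was spotted onto agar with curcumin at final 50–5 μg/ml (DMSO stock). Plain and DMSO-containing agar served as growth controls. Plates ran 5 days at 37°C microaerophilic. MIC is the lowest concentration with no visible growth.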

Helicobacter pylori [2] = assay: Antimicrobial activity against Helicobacter pylori ATCC 43504 by agar dilution method; format: functional; method in brief: as §1
Helicobacter pylori [3] = assay: Antimicrobial activity against Helicobacter pylori SS1 infected in C57BL/6 mouse assessed as inhibition of disruption in submucosal and muscularis mucosal layer of gastric tissue at 25 mg/kg, po administered 2 weeks post infection for 7 days measured after 1 week; format: functional, organism-based; design: dose 25 mg/kg; conditions: Stomach
Method in brief: (§2)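 C57BL/6 mice were inoculated intragastrically with SS1, with PBS controls. Two weeks after the final inoculation, curcumin 25 mg/kg was fed orally for 7 consecutive days before sacrifice. Body and pyloric stomach tissue was formalin-fixed and paraffin-embedded, and 5 μm sections were stained with hematoxylin and eosin and examined at ×10 and ×20.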

Helicobacter pylori [4] = assay: Antimicrobial activity against Helicobacter pylori PG156 by agar dilution method; format: functional; method in brief: as §1
Helicobacter pylori [5] = assay: Antimicrobial activity against Helicobacter pylori SS1 infected in C57BL/6 mouse assessed as inhibition of inflammatory cell infiltration at 25 mg/kg, po administered 2 weeks post infection for 7 days measured after 1 week; format: functional, organism-based; design: dose 25 mg/kg; method in brief: as §2
Helicobacter pylori [6] = assay: Antimicrobial activity against Helicobacter pylori SS1 infected in C57BL/6 mouse assessed as decreased bacterial gene vacA expression at 25 mg/kg, po administered 2 weeks post infection for 7 days measured after 1 week by PCR; format: functional, organism-based; design: dose 25 mg/kg
Helicobacter pylori [7] = assay: Antimicrobial activity against Helicobacter pylori AM1 infected in C57BL/6 mouse assessed as decreased bacterial gene vacA expression at 25 mg/kg, po administered 2 weeks post infection for 7 days measured after 1 week by PCR; format: functional, organism-based; design: dose 25 mg/kg
Helicobacter pylori [8] = assay: Antimicrobial activity against Helicobacter pylori PG233 by agar dilution method; format: functional; method in brief: as §1
Helicobacter pylori [9] = assay: Antimicrobial activity against Helicobacter pylori L1675 by agar dilution method; format: functional; method in brief: as §1
Helicobacter pylori [10] = assay: Antimicrobial activity against Helicobacter pylori SS1 infected in C57BL/6 mouse assessed as restoration of epithelial layer of gastric tissue at 25 mg/kg, po administered 2 weeks post infection for 7 days measured after 1 week; format: functional, organism-based; design: dose 25 mg/kg; conditions: Stomach; method in brief: as §2
Helicobacter pylori [11] = assay: Antimicrobial activity against Helicobacter pylori SS1 infected in C57BL/6 mouse assessed as decrease in glandular atrophy at 25 mg/kg, po administered 2 weeks post infection for 7 days measured after 1 week; format: functional, organism-based; design: dose 25 mg/kg; method in brief: as §2
[12] = Antimicrobial activity against Helicobacter pylori 26695 by agar dilution method; format: functional
Helicobacter pylori [13] = assay: Antimicrobial activity against Helicobacter pylori PG139 by agar dilution method; format: functional; method in brief: as §1

CC1(C)S[C@@H]2[C@H](NC(=O)[C@H](N)c3ccc(O)cc3)C(=O)N2[C@H]1C(=O)O [AMOXICILLIN]
MIC (Helicobacter pylori [1]): 0.03 µg/mL (≈ 0.0821 µM)
MIC (Helicobacter pylori [2]): 0.03 µg/mL (≈ 0.0821 µM)

CC[C@H]1OC(=O)[C@H](C)[C@@H](O[C@H]2C[C@@](C)(OC)[C@@H](O)[C@H](C)O2)[C@H](C)[C@@H](O[C@@H]2O[C@H](C)C[C@H](N(C)C)[C@H]2O)[C@](C)(OC)C[C@@H](C)C(=O)[C@H](C)[C@@H](O)[C@]1(C)O [CLARITHROMYCIN]
MIC (Helicobacter pylori [1]): 0.02 µg/mL (≈ 0.0267 µM)
MIC (Helicobacter pylori [2]): 0.02 µg/mL (≈ 0.0267 µM)

COc1cc(/C=C/C(=O)CC(=O)/C=C/c2ccc(O)c(OC)c2)ccc1O [CURCUMIN]
Activity (Helicobacter pylori [3]): Active
MIC (Helicobacter pylori [4]): 30 µg/mL (≈ 81.4 µM)
Activity (Helicobacter pylori [5]): Active
Activity (Helicobacter pylori [6]): Active
MIC (Helicobacter pylori [1]): 5 µg/mL (≈ 13.6 µM)
Activity (Helicobacter pylori [7]): Active
MIC (Helicobacter pylori [8]): 5 µg/mL (≈ 13.6 µM)
MIC (Helicobacter pylori [9]): 50 µg/mL (≈ 136 µM)
Activity (Helicobacter pylori [10]): Active
Activity (Helicobacter pylori [11]): Active
MIC [12]: 20 µg/mL (≈ 54.3 µM)
MIC (Helicobacter pylori [13]): 5 µg/mL (≈ 13.6 µM)
MIC (Helicobacter pylori [2]): 15 µg/mL (≈ 40.7 µM)
